Measurements reported in ChEMBL document CHEMBL1129368 (J Med Chem, 1996).
Bridge positions count the residues as written; N and C are the ends. Square brackets hold non-standard residues; d marks the D form. Peptide text beside a SMILES is read from it. Pen = CC(C)(S)[C@H](N)C(=O)O; Sar = CNCC(=O)O

Target: Type-1 angiotensin II receptor (Bos taurus) (UniProt P25104)
Assay: Binding affinity was determined against Angiotensin II receptor, type 1

Sequence of Type-1 angiotensin II receptor (Bos taurus) (P25104 whole entry, looked up): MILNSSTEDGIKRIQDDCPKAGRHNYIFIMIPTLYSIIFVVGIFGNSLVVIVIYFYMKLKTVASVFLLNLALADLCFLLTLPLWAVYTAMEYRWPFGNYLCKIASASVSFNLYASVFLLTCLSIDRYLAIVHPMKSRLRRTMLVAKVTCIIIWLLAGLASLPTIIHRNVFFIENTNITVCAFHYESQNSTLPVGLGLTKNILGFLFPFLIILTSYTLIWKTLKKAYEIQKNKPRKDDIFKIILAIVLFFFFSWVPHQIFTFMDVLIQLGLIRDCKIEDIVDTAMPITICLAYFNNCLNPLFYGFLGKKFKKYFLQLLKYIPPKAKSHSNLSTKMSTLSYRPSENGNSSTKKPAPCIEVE

Row | SMILES | Kd [nM]
1 | CNCC(=O)N[C@@H](CCCNC(=N)N)C(=O)N[C@H](C(=O)N[C@@H](Cc1ccc(O)cc1)C(=O)N[C@@H]1CSS[C@@H]2C[C@H](C(=O)N[C@@H](Cc3ccccc3)C(=O)O)N(C2)C(=O)[C@@H](Cc2cnc[nH]2)NC1=O)C(C)C | 2300
2 | CNCC(=O)N[C@@H](CCCNC(=N)N)C(=O)N[C@H](C(=O)N[C@@H](Cc1ccc(O)cc1)C(=O)N[C@H]1CSS[C@@H]2C[C@@H](C(=O)N[C@@H](Cc3ccccc3)C(=O)O)N(C2)C(=O)[C@H](Cc2cnc[nH]2)NC1=O)C(C)C | > 10000
3 | CNCC(=O)N[C@@H](CCCNC(=N)N)C(=O)N[C@H](C(=O)N[C@H](Cc1ccc(O)cc1)C(=O)N1CCC[C@H]1C(=O)N[C@@H](Cc1cnc[nH]1)C(=O)N1CCC[C@H]1C(=O)N[C@@H](Cc1ccccc1)C(=O)O)C(C)C | 58
4 | CNCC(=O)N[C@@H](CCCNC(=N)N)C(=O)N[C@H](C(=O)N[C@@H](Cc1ccc(O)cc1)C(=O)N[C@@H]1CCSS[C@@H]2C[C@H](C(=O)N[C@@H](Cc3ccccc3)C(=O)O)N(C2)C(=O)[C@@H](Cc2cnc[nH]2)NC1=O)C(C)C | 20
5 | CNCC(=O)N[C@@H](CCCNC(=N)N)C(=O)N[C@H](C(=O)N[C@@H](Cc1ccc(O)cc1)C(=O)N[C@H]1CSSC(C)(C)[C@@H](C(=O)N[C@@H](Cc2ccccc2)C(=O)O)NC(=O)[C@H](Cc2cnc[nH]2)NC1=O)C(C)C (H-[Sar]RVYCH[Pen]F-OH; disulfide 5-7) | > 10000

Other lines, results leading:

Row | Kd [nM] | SMILES
6 | 750 | CNCC(=O)N[C@@H](CCCNC(=N)N)C(=O)N[C@H](C(=O)N[C@@H](Cc1ccc(O)cc1)C(=O)N[C@H]1CCSS[C@@H]2C[C@@H](C(=O)N[C@@H](Cc3ccccc3)C(=O)O)N(C2)C(=O)[C@H](Cc2cnc[nH]2)NC1=O)C(C)C
7 | > 10000 | CNCC(=O)N[C@@H](CCCN=C(N)N)C(=O)N[C@H](C(=O)N[C@H](Cc1ccc(O)cc1)C(=O)N[C@@H]1CCC(=O)N[C@@H]2C[C@H](C(=O)N[C@H](Cc3ccccc3)C(=O)O)N(C2)C(=O)[C@@H](Cc2c[nH]cn2)NC1=O)C(C)C
8 | > 10000 | CNCC(=O)N[C@@H](CCCNC(=N)N)C(=O)N[C@H](C(=O)N[C@@H](Cc1ccc(O)cc1)C(=O)N[C@@H]1CC(=O)N[C@@H]2C[C@H](C(=O)N[C@@H](Cc3ccccc3)C(=O)O)N(C2)C(=O)[C@@H](Cc2cnc[nH]2)NC1=O)C(C)C

Organism: Oryctolagus cuniculus
Assay: Activity of compound in contraction assays performed using isolated rabbit aorta
Assay type: functional
How it was run: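 Rings (5 mm) cut from excised aorta, cleaned of adipose tissue, hung in 5 mL organ baths of continuously oxygenated Krebs solution at 37 °C, changed every 15 min. Initial tension 2 g, readjusted until stable (about 90 min equilibration) before testing.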

Row | SMILES | EC50 [nM]
9 | CNCC(=O)N[C@@H](CCCN=C(N)N)C(=O)N[C@H](C(=O)N[C@H](Cc1ccc(O)cc1)C(=O)N1CCC[C@H]1C(=O)N[C@@H](Cc1c[nH]cn1)C(=O)N1CCC[C@H]1C(=O)N[C@@H](Cc1ccccc1)C(=O)O)C(C)C | 94
10 | CNCC(=O)N[C@@H](CCCNC(=N)N)C(=O)N[C@H](C(=O)N[C@@H](Cc1ccc(O)cc1)C(=O)N[C@@H]1CCSS[C@@H]2C[C@H](C(=O)N[C@@H](Cc3ccccc3)C(=O)O)N(C2)C(=O)[C@@H](Cc2cnc[nH]2)NC1=O)C(C)C | 1770
11 | CNCC(=O)N[C@@H](CCCN=C(N)N)C(=O)N[C@H](C(=O)N[C@@H](Cc1ccc(O)cc1)C(=O)N[C@H](C(=O)N[C@@H](Cc1c[nH]cn1)C(=O)N1CCC[C@H]1C(=O)N[C@@H](Cc1ccccc1)C(=O)O)C(C)C)C(C)C (H-[Sar]RVYVHPF-OH) | 0.35
12 | CC[C@H](C)[C@H](NC(=O)[C@H](Cc1ccc(O)cc1)NC(=O)[C@@H](NC(=O)[C@H](CCCNC(=N)N)NC(=O)[C@@H](N)CC(=O)O)C(C)C)C(=O)N[C@@H](Cc1cnc[nH]1)C(=O)N1CCC[C@H]1C(=O)N[C@@H](Cc1ccccc1)C(=O)O [ANGIOTENSIN II] | 4.6
